The values that follow come from ChEMBL document CHEMBL2390832, “Synthesis and activity evaluation of tilorone analogs as potential anticancer agents” (Eur J Med Chem, 2013).

Where a name gives a salt, the structure may show the parent alone. Activity calls are given as the source filed them. The calls are words filed in the database; no cut-off is given here.

In general, IC50 refers to the concentration at which inhibition is half-maximal.

Experiment [1] deals with HeLa. The experiment in a line: Anticancer activity against human HeLa cells after 48 hrs by MTT assay. The experiment is classed as functional, cell-based. The method in brief:
(§1)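 Cells seeded at 1 × 10⁴/well in DMEM with 10% FBS and left overnight at 37 °C, 5% CO₂. Five concentrations (1 µM–100 µM) diluted in DMEM were added and incubated for 48 h. MTT (10 µl of 5 mg/ml) was then added for 4 h at 37 °C. Formazan was dissolved in DMSO and absorbance read at 490 nm. At least three parallel runs; IC50 by regression analysis.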

A further experiment has as its system Vero. The experiment in a line: Cytotoxicity against African green monkey Vero cells after 48 hrs by MTT assay. The experiment is classed as cell-based. The note with it: Chlorocebus sabaeus. The method in brief: as §1
In general terms: Formazan colour is commonly taken as a measure of viable cells.

The subject of experiment [2] is A549. Nature of the experiment: Anticancer activity against human A549 cells after 48 hrs by MTT assay. The class given is functional, cell-based. The note with it: A549, 48 h. The method in brief:
as §1

Experiment [3] can be described thus: Anticancer activity against human Hep3B cells after 48 hrs by MTT assay. The class given is functional, cell-based, Hep 3B2. Put shortly: as §1
Another experiment relates to HEK-293T. The experiment in a line: Cytotoxicity against human HEK293T cells after 48 hrs by MTT assay. The experiment is classed as cell-based. The method in brief: as §1
Experiment [4] concerns HeLa. The experiment in a line: Anticancer activity against human HeLa cells at =/> 100 uM after 48 hrs by MTT assay. The class given is functional, cell-based.
In experiment [5] the test system is A549. Nature of the experiment: Anticancer activity against human A549 cells at =/> 100 uM after 48 hrs by MTT assay. The class given is functional, cell-based.
Another experiment has as its system Hep 3B2. Nature of the experiment: Anticancer activity against human Hep3B cells at =/> 100 uM after 48 hrs by MTT assay. The class given is functional, cell-based.

Turning to `O=C1c2cc(OCC(O)CN3CCCCC3)ccc2-c2ccc(OCC(O)CN3CCCCC3)cc21` (centres undefined), the IC50 worked out at 1.82 µM in the experiment on HeLa [1]; 13 µM with Vero; 1.4 µM in the experiment on A549 [2]; 6.76 µM in experiment [3]; 17.9 µM in the experiment on HEK-293T.
The corresponding values for `O=c1c(-c2ccc(OCC(O)CN3CCCCC3)cc2)coc2cc(OCC(O)CN3CCCCC3)ccc12` (centres undefined) are 5.32 µM, 18.5 µM, 4.34 µM, 12 µM and 20.2 µM.
Take `O=c1c(-c2ccc(OCCCBr)cc2)coc2cc(OCCCBr)ccc12`: the result with HeLa [4], in the experiment on A549 [5] and with Hep 3B2 was inactive.
As to `CCN(CC)CCOc1ccc2c(c1)C(=O)c1cc(OCCCl)ccc1-2`, the IC50 (with HeLa [1]; in the experiment on A549 [2]; in experiment [3]) was greater than 100 µM in each case.
Take `CN(C)CCCOc1ccc(-c2coc3cc(OCCCN(C)C)ccc3c2=O)cc1`: the IC50 stood at 22.2 µM with HeLa [1]; 34.9 µM with Vero; 20.6 µM in the experiment with A549 [2]; 24.4 µM in experiment [3]; 41.9 µM with HEK-293T.
For `CCOc1ccc2c(c1)C(=O)c1cc(OCCO)ccc1-2`, the outcome in the experiment on HeLa [4], in the experiment with A549 [5] and with Hep 3B2 was inactive.
Turning to `CC(C)(C)NCCOc1ccc2c(c1)C(=O)c1cc(OCCNC(C)(C)C)ccc1-2`, the IC50 amounted to 9.17 µM with HeLa [1]; 25.3 µM with Vero; 7.86 µM with A549 [2]; 20.1 µM in experiment [3]; 19.8 µM in the experiment on HEK-293T.
As for `CCOc1ccc2c(c1)C(=O)c1cc(OCCCl)ccc1-2`, the result with HeLa [4], in the experiment on A549 [5] and in the experiment on Hep 3B2 was inactive.
On to `CCOc1ccc2c(c1)C(=O)c1cc(OCCN(C)C)ccc1-2`, for which the concentration for half-maximal inhibition (IC50) (in the experiment with HeLa [1]; with A549 [2]; in experiment [3]) was greater than 100 µM each time.
As for `O=c1c(-c2ccc(OCCCl)cc2)coc2cc(OCCCl)ccc12`, the result in the experiment on HeLa [4], in the experiment on A549 [5] and in the experiment on Hep 3B2 was inactive.
In the case of `O=C1c2cc(OCCn3cncn3)ccc2-c2ccc(OCCn3cncn3)cc21`, the IC50 (in the experiment on HeLa [1]; in the experiment with A549 [2]; in experiment [3]) was greater than 100 µM throughout.
For `CCOc1ccc2c(c1)C(=O)c1cc(OCCN(CC)CC)ccc1-2`, the 50% inhibitory concentration (IC50) in the experiment on HeLa [1] is 107 µM; in the experiment on A549 [2], greater than 100 µM; in experiment [3] it was 84.8 µM.
`CCN(CC)CCOc1ccc2c(c1)C(=O)c1cc(OCCN(CC)CC)ccc1-2` [TILORONE HYDROCHLORIDE]: the IC50 with HeLa [1] came out at 40 µM; in the experiment with Vero it was 89.5 µM; in the experiment with A549 [2], 32.6 µM; in experiment [3] it was 38.8 µM; with HEK-293T it was 76.4 µM.
The corresponding values for `CCCCNCCOc1ccc2c(c1)C(=O)c1cc(OCCNCCCC)ccc1-2` are 2.21 µM, 8.89 µM, 2.65 µM, 3.34 µM and 11 µM.
For the molecule `CCN(CC)CCCOc1ccc(-c2coc3cc(OCCCN(CC)CC)ccc3c2=O)cc1`, the figures for the IC50 (with HeLa [1]; in the experiment with A549 [2]; in experiment [3]) were 82.4 µM, 73.5 µM and 76.1 µM, respectively.
On to `CCCNCCOc1ccc2c(c1)C(=O)c1cc(OCCNCCC)ccc1-2`, for which the half-maximal inhibitory concentration (IC50) in the experiment with HeLa [1] is 2.73 µM; in the experiment on Vero it was 8.47 µM; in the experiment on A549 [2] it was 2.96 µM; in experiment [3], 5.17 µM; in the experiment on HEK-293T, 8.59 µM.
The corresponding values for `CC(C)NCCOc1ccc2c(c1)C(=O)c1cc(OCCNC(C)C)ccc1-2` are 1.72 µM, 14.8 µM, 2.43 µM, 8.89 µM and 13.8 µM.
For `CC(C)(C)SCCOc1ccc2c(c1)C(=O)c1cc(OCCSC(C)(C)C)ccc1-2`, the outcome in the experiment on HeLa [4], in the experiment on A549 [5] and in the experiment on Hep 3B2 was inactive.
`CN(C)CC(O)COc1ccc2c(c1)C(=O)c1cc(OCC(O)CN(C)C)ccc1-2` (centres undefined): the IC50 in the experiment with HeLa [1] is 11.7 µM; with Vero, 20.9 µM; with A549 [2] it was 12.6 µM; in experiment [3], 18.3 µM; in the experiment on HEK-293T, 28.3 µM.
As to `O=C1c2cc(OCCn3ccnn3)ccc2-c2ccc(OCCn3ccnn3)cc21`, the IC50 (in the experiment with HeLa [1]; with A549 [2]; in experiment [3]) was greater than 100 µM throughout.
As for `O=C1c2cc(OCCn3ccnc3)ccc2-c2ccc(OCCn3ccnc3)cc21`, the 50% inhibitory concentration (IC50) (with HeLa [1]; in the experiment on A549 [2]; in experiment [3]) was greater than 100 µM each time.
Regarding `CCCN(CCC)CC(O)COc1ccc(-c2coc3cc(OCC(O)CN(CCC)CCC)ccc3c2=O)cc1` (centres undefined), the IC50 in the experiment on HeLa [1] was 5.17 µM; in the experiment with Vero, 35.5 µM; in the experiment with A549 [2], 4.26 µM; in experiment [3], 6.52 µM; with HEK-293T, 39.6 µM.
The corresponding values for `CCN(CC)CC(O)COc1ccc(-c2coc3cc(OCC(O)CN(CC)CC)ccc3c2=O)cc1` (centres undefined) are 27.8 µM, 60.1 µM, 25 µM, 30.4 µM and 52.9 µM.
As for `CCN(CC)CCOc1ccc(-c2coc3cc(OCCN(CC)CC)ccc3c2=O)cc1`, the IC50 in the experiment with HeLa [1] was found to be 26.4 µM; in the experiment with Vero, 102 µM; in the experiment on A549 [2] it was 19.4 µM; in experiment [3], 35.2 µM; in the experiment on HEK-293T, 107 µM.
The matching figures for `CCN(CC)CC(O)COc1ccc2c(c1)C(=O)c1cc(OCC(O)CN(CC)CC)ccc1-2` (centres undefined): 20.2 µM, 48.6 µM, 16 µM, 21.5 µM and 56.4 µM.
`CC(C)SCCOc1ccc2c(c1)C(=O)c1cc(OCCSC(C)C)ccc1-2`: the result in the experiment on HeLa [4], in the experiment with A549 [5] and in the experiment with Hep 3B2 was inactive.
On to `CCCN(CCC)CC(O)COc1ccc2c(c1)C(=O)c1cc(OCC(O)CN(CCC)CCC)ccc1-2` (centres undefined), for which the IC50 was found to be 6.78 µM with HeLa [1]; 57.8 µM with Vero; 7.42 µM with A549 [2]; 9.43 µM in experiment [3]; 54 µM in the experiment with HEK-293T.
